Measurements of several laboratories.
Each line is one published result; the experiments were not run side by side.
Read-out: enzyme activity
Action: inhibitor
CHEK2: Serine/threonine-protein kinase Chk2 (CHEK2, Homo sapiens, UniProt O96017)
CHEK2 R145W: Serine/threonine-protein kinase Chk2 (CHEK2, Homo sapiens, UniProt O96017, R145W)

SMILES	target	method	tested at	remaining activity [%]
Oc1cccc(-c2nc(N3CCOCC3)c3oc4ncccc4c3n2)c1	CHEK2		10 µM	85
O=C(Nc1cnn(-c2csc(C(=O)NC3COC3)c2)c1)Nc1ccccc1Cl	CHEK2		5 µM	97.8
CC(C)(C)c1nc2c(s1)c1nc(N)ncc1c1ccc(NS(=O)(=O)c3c(F)cccc3F)c(F)c12	CHEK2	radiometric	1 µM	72
Nc1nc(Nc2ccccc2)sc1C(=O)c1c(F)cccc1F	CHEK2		10 µM	30
Cn1c(=O)n(-c2ccc(C(C)(C)C#N)cc2)c2c3cc(-c4cnc5ccccc5c4)ccc3ncc21	CHEK2		10 µM	80
Cc1ccc(NC(=O)c2ccc(C)c(C(F)(F)F)c2)cc1C#Cc1nn(C2CCC(O)CC2)c2ncnc(N)c12 (centres unmarked)	CHEK2 R145W		10 µM	102
CC(C)(C)C(=O)c1sc(NC2CCCCC2)nc1N	CHEK2		10 µM	53
Cc1cnc(NC2CCOCC2)nc1-n1cnc(C(=O)NC(CN)c2cc(F)cc(Cl)c2)c1 (centres unmarked)	CHEK2 R145W	radiometric	1 µM	79
CC(C)(O)[C@H]1CC[C@H](Nc2ccc3ncc(-c4cccc(C(F)(F)F)c4)n3n2)CC1	CHEK2		1 µM	97.4
CCCOc1ccc(OC)c(F)c1C(=O)c1ccc(C(=O)N[C@@H]2CNC[C@H]2NC(=O)c2ccc3[nH]ncc3c2)cc1	CHEK2 R145W		10 µM	21
COc1cc(Nc2cnc(C#N)c(O[C@H](C)CN(C)C)n2)ncc1-c1cnn(C)c1	CHEK2	radiometric	1 µM	81
